Source: paper PMC6177519 (Clinical and Experimental Gastroenterology, 2018)
“And” between values parts separate entries of the source, which are not always exact repeats. Identical values can stand only once. Like-named read-outs stand apart in the source and are kept apart here.

Assays:
[1] = human, plasma, 60 mg
Safety evaluation = format: in vivo, healthy adults; conditions: for Participants with any TEAEs: 60 mg
Method in brief: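 3-period crossover; single 60 mg test compound, fasted ≥10 h pre and 4 h post, as granules in 20 mL water via 16 French NG tube or oral syringe, or intact capsule with 240 mL water; ≥5-day washout. TEAE: onset/worsening from first dose to 30 days after last; MedDRA 15.0; phone follow-up 5–10 days post final dose; all dosed subjects.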

[2] = dual delayed-release formulation; cited from earlier work

## Cc1c(OCC(F)(F)F)ccnc1C[S@@+]([O-])c1nc2ccccc2[nH]1 [Dexlansoprazole, dexlansoprazole]
[1]; oral
  Tmax: ~5 h
[1]; po
  Tmax: ~5.5 h
Safety evaluation; 60 mg capsule, single doses, all administration routes
  Tolerability: well tolerated
Safety evaluation; oral intact capsule, N=52
  Participants with any TEAEs: 12 (23.1%) n (%) and 12 (23.1) n (%)
Safety evaluation; oral syringe administration, N=60
  Participants with any TEAEs: 10 (16.7%) n (%) and 10 (16.7) n (%)
[2]
  Time of first release of dexlansoprazole after dosing: 1 to 2 h
  Time of second release of dexlansoprazole after dosing: 4 to 5 h
